How the values were obtained:
[1] = system: A-431; assay: cells; type: functional, cell-based; conditions: Homo sapiens, A-431, 48 h
[2] = Intrinsic clearance in human liver microsomes assessed per mg protein at 1 uM in presence of NADPH after 0.5 to 30 mins by LC/MS/MS method; type: ADME; conditions: read-out: CLH
[3] = Intrinsic clearance in rat liver microsomes assessed per mg protein at 1 uM in presence of NADPH after 0.5 to 30 mins by LC/MS/MS method; type: ADME; conditions: read-out: CLH
[4] = Intrinsic clearance in mouse liver microsomes assessed per mg protein at 1 uM in presence of NADPH after 0.5 to 30 mins by LC/MS/MS method; type: ADME; conditions: read-out: CLH
[5] = Intrinsic clearance in dog liver microsomes assessed per mg protein at 1 uM in presence of NADPH after 0.5 to 30 mins by LC/MS/MS method; type: ADME, Canis lupus familiaris; conditions: read-out: CLH
[6] = Intrinsic clearance in monkey liver microsomes assessed per mg protein at 1 uM in presence of NADPH after 0.5 to 30 mins by LC/MS/MS method; type: ADME, Macaca mulatta; conditions: rhesus monkey, read-out: CLH
[7] = molecular target: Cytochrome P450 3A4 (Homo sapiens, UniProt P08684); assay: Inhibition of CYP3A4 in human hepatic microsomes after 20 mins by LC/MS/MS method; type: ADME, Liver
[8] = molecular target: Cytochrome P450 2D6 (Homo sapiens, UniProt P10635); assay: Inhibition of CYP2D6 in human hepatic microsomes after 20 mins by LC/MS/MS method; type: ADME, Liver
[9] = molecular target: Cytochrome P450 2C9 (Homo sapiens, UniProt P11712); assay: Inhibition of CYP2C9 in human hepatic microsomes after 20 mins by LC/MS/MS method; type: ADME, Liver
[10] = molecular target: T1, Cytochrome P450 1A2 (Homo sapiens, UniProt P05177); assay: Inhibition of CYP1A2 in human hepatic microsomes after 20 mins by LC/MS/MS method; type: ADME, Liver
T1 sequence (P05177 whole entry): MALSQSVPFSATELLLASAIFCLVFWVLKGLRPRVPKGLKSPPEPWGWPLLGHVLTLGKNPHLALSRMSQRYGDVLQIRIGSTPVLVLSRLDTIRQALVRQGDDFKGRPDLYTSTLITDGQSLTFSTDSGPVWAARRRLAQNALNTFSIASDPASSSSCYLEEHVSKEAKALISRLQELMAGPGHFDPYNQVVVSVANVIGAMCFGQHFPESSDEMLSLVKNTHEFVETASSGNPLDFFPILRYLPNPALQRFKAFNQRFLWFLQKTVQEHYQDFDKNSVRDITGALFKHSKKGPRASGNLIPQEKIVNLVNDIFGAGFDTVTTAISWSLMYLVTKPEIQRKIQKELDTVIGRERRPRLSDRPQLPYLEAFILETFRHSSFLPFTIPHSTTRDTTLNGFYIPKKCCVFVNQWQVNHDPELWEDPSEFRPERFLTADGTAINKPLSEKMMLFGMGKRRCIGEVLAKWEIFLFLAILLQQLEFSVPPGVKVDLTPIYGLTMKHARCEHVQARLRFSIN

[11] = molecular target: Cytochrome P450 2C19 (Homo sapiens, UniProt P33261); assay: Inhibition of CYP2C19 in human hepatic microsomes after 20 mins by LC/MS/MS method; type: ADME, Liver
[12] = AUC (0 to infinity) in BALB/c mouse at 5 mg/kg, po after 24 hrs by LC/MS/MS method; type: ADME, organism-based, Plasma; design: time infinity, dose 5 mg/kg, route oral; conditions: BALB/c, plasma
[13] = Cmax in BALB/c mouse at 5 mg/kg, po after 24 hrs by LC/MS/MS method; type: ADME, organism-based; design: dose 5 mg/kg, route oral; conditions: in vivo
[14] = Apparent clearance in BALB/c mouse at 5 mg/kg, po after 24 hrs by LC/MS/MS method; type: ADME, organism-based; design: dose 5 mg/kg, route oral; conditions: BALB/c, in vivo, read-out: CL(app)
[15] = system: Mus musculus; assay: Apparent volume of distribution in BALB/c mouse at 5 mg/kg, po after 24 hrs by LC/MS/MS method; type: ADME, organism-based; design: dose 5 mg/kg, route oral; conditions: in vivo
[16] = Oral bioavailability in BALB/c mouse at 5 mg/kg after 24 hrs by LC/MS/MS method; type: ADME, organism-based; conditions: in vivo
[17] = Ratio of drug level in lung to plasma in BALB/c mouse at 30 mg/kg, po after 6 hrs by LC/MS/MS method; type: ADME, organism-based; design: dose 30 mg/kg, route oral
Procedure, shortened: (§1)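 BALB/c mice received a single oral dose of 30 mg/kg. Drug concentrations in lung, brain and plasma were measured at multiple time points over 6 h. Mean tissue levels are expressed as a lung/plasma/brain ratio, with plasma set to 1.0.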

[18] = Ratio of drug level in brain to plasma in BALB/c mouse at 30 mg/kg, po after 6 hrs by LC/MS/MS method; type: ADME, organism-based; design: dose 30 mg/kg, route oral; conditions: read-out: BPR
Procedure, shortened: as §1

[19] = molecular target: T2, hERG (KCNH2) (Homo sapiens, UniProt Q12809); assay: Inhibition of human ERG assessed as reduction in channel currents at 1 uM
[20] = molecular target: T2, hERG (KCNH2); assay: Inhibition of human ERG assessed as reduction in channel currents at 10 uM
[21] = system: NCI-H1975; assay: Antitumor activity against human NCI-H1975 cells xenografted in nude mouse assessed as reduction in tumor growth at 30 mg/kg/day, ig relative to untreated control; type: functional; conditions: route intragastric
[22] = system: Mus musculus; assay: (§2) AUC (0 to infinity) in BALB/c mouse at 10 mg/kg, po after 24 hrs by LC/MS/MS method; type: ADME, organism-based, Plasma; design: dose 10 mg/kg, route oral, time infinity; conditions: in vivo, 24 h
[23] = Cmax in BALB/c mouse at 10 mg/kg, po after 24 hrs by LC/MS/MS method; type: ADME, organism-based; design: dose 10 mg/kg, route oral; conditions: in vivo
[24] = system: Mus musculus; assay: (§3) Apparent clearance in BALB/c mouse at 10 mg/kg, po after 24 hrs by LC/MS/MS method; type: ADME, organism-based; design: dose 10 mg/kg, route oral; conditions: in vivo, 24 h
[25] = system: Mus musculus; assay: Apparent volume of distribution in BALB/c mouse at 10 mg/kg, po after 24 hrs by LC/MS/MS method; type: ADME, organism-based; design: dose 10 mg/kg, route oral; conditions: in vivo
[26] = Oral bioavailability in BALB/c mouse at 10 mg/kg after 24 hrs by LC/MS/MS method; type: ADME, organism-based; conditions: in vivo
[27] = system: SW-620; assay: Growth inhibition of human SW620 cells at 5 uM; type: functional; conditions: read-out: GI
[28] = molecular target: Epidermal growth factor receptor (Homo sapiens, UniProt P00533);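 also: inhibition of wild-type EGFR read out by HTRF, with a 5 min incubation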
[29] = molecular target: Epidermal growth factor receptor (Homo sapiens, UniProt P00533, T790M); type: protein assay
[30] = molecular target: Platelet-derived growth factor receptor alpha (Homo sapiens, UniProt P16234); assay: Inhibition of wild type PDGFRalpha (unknown origin) incubated for 5 mins by HTRF assay
[31] = molecular target: Platelet-derived growth factor receptor beta (Homo sapiens, UniProt P09619); assay: Inhibition of wild type PDGFRbeta (unknown origin) incubated for 5 mins by HTRF assay
[32] = molecular target: Tyrosine-protein kinase JAK2 (Homo sapiens, UniProt O60674); assay: Inhibition of wild type JAK2 (unknown origin) incubated for 5 mins by HTRF assay
[33] = molecular target: Tyrosine-protein kinase SYK (Homo sapiens, UniProt P43405); assay: Inhibition of wild type SYK (unknown origin) incubated for 5 mins by HTRF assay
[34] = molecular target: ALK tyrosine kinase receptor (Homo sapiens, UniProt Q9UM73); assay: Inhibition of wild type ALK (unknown origin) incubated for 5 mins by HTRF assay
[35] = molecular target: RAC-alpha serine/threonine-protein kinase (Homo sapiens, UniProt P31749); assay: Inhibition of wild type AKT1 (unknown origin) incubated for 5 mins by HTRF assay
[36] = molecular target: RAC-beta serine/threonine-protein kinase (Homo sapiens, UniProt P31751); assay: Inhibition of wild type AKT2 (unknown origin) incubated for 5 mins by HTRF assay
[37] = molecular target: Hepatocyte growth factor receptor (Homo sapiens, UniProt P08581); assay: Inhibition of wild type c-Met (unknown origin) incubated for 5 mins by HTRF assay
[38] = molecular target: Fibroblast growth factor receptor 2 (Homo sapiens, UniProt P21802); assay: Inhibition of wild type FGFR2 (unknown origin) incubated for 5 mins by HTRF assay
[39] = molecular target: Receptor-type tyrosine-protein kinase FLT3 (Homo sapiens, UniProt P36888); assay: Inhibition of wild type FLT3 (unknown origin) incubated for 5 mins by HTRF assay
[40] = molecular target: Tyrosine-protein kinase ABL1 (Homo sapiens, UniProt P00519); assay: Inhibition of wild type ABL (unknown origin) incubated for 5 mins by HTRF assay
[41] = molecular target: Proto-oncogene tyrosine-protein kinase Src (Homo sapiens, UniProt P12931); assay: Inhibition of wild type SRC (unknown origin) incubated for 5 mins by HTRF assay
[42] = as §2; type: ADME, organism-based, Plasma; design: dose 10 mg/kg, route oral, time infinity; conditions: BALB/c, plasma
[43] = as §3; type: ADME, organism-based; design: dose 10 mg/kg, route oral; conditions: BALB/c, in vivo, read-out: CL(app)

T2 sequence (Q12809 whole entry): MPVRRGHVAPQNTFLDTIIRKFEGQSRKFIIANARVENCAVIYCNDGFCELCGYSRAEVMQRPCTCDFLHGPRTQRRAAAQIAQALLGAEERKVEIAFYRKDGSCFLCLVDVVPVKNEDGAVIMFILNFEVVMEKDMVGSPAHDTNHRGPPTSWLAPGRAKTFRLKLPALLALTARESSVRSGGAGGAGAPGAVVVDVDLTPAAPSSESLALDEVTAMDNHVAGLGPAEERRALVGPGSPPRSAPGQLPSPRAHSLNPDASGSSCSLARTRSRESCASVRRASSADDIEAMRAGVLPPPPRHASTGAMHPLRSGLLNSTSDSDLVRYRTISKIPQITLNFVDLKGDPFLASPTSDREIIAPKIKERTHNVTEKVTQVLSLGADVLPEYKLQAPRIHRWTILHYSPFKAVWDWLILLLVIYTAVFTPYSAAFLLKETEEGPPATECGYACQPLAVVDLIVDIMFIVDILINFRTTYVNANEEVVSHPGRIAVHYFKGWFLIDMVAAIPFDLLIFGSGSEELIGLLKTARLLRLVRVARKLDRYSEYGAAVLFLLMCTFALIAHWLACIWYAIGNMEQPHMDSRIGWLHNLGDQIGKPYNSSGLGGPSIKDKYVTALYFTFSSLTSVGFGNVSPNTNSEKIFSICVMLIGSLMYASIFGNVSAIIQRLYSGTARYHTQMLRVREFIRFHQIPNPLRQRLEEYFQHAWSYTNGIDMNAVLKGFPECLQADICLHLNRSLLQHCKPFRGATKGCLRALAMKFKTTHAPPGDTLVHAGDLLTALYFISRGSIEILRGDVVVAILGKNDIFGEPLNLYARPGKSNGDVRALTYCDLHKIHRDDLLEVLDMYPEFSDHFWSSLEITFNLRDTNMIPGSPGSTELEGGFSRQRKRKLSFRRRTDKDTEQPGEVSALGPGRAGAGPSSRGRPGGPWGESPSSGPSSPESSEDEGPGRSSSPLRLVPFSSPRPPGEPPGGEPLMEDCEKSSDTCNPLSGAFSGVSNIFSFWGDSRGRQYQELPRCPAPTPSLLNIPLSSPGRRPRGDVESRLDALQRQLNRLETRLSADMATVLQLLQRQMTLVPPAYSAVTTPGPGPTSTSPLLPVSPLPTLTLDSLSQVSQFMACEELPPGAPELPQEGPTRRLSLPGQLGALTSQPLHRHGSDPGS
Chain of Cytochrome P450 3A4 (P08684 whole entry): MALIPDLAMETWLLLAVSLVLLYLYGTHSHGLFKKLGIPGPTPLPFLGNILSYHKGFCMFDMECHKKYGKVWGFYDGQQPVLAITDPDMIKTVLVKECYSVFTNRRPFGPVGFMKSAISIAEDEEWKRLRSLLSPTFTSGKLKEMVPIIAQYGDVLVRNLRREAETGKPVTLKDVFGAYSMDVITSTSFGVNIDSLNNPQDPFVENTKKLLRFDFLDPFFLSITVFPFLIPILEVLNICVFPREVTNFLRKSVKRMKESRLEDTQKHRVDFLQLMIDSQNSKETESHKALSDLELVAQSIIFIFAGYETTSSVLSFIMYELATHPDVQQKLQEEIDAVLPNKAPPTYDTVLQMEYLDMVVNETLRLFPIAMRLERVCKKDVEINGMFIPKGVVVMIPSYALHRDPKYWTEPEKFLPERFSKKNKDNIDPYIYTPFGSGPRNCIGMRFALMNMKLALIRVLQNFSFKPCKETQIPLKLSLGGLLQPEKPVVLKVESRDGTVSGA
Chain of Cytochrome P450 2C9 (P11712 whole entry): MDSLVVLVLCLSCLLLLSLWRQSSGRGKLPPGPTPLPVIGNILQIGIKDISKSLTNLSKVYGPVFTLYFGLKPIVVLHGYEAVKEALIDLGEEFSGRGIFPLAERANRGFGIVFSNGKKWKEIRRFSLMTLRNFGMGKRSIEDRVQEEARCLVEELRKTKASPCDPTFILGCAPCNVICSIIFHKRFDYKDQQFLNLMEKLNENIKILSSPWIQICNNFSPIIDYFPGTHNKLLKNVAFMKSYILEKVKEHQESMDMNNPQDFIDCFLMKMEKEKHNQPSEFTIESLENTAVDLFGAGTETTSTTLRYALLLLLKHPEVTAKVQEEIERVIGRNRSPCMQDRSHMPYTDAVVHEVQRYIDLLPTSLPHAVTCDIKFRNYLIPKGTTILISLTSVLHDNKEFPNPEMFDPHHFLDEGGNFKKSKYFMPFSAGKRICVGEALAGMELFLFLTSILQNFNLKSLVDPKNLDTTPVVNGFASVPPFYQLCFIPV
Chain of Cytochrome P450 2C19 (P33261 whole entry): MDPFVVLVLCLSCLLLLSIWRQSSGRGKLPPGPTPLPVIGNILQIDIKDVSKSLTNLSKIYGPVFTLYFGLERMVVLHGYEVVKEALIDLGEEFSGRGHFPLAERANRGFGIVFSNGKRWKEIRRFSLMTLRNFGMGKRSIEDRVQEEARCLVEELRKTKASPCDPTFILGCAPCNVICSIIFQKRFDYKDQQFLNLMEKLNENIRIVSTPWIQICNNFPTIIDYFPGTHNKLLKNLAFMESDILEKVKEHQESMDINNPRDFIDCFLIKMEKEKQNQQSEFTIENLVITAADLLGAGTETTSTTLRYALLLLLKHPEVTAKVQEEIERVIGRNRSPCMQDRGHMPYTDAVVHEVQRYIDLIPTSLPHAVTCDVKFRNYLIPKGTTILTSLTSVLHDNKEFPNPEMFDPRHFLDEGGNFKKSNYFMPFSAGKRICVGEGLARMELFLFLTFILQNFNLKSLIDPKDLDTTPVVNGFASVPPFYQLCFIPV
Chain of Cytochrome P450 2D6 (P10635 whole entry): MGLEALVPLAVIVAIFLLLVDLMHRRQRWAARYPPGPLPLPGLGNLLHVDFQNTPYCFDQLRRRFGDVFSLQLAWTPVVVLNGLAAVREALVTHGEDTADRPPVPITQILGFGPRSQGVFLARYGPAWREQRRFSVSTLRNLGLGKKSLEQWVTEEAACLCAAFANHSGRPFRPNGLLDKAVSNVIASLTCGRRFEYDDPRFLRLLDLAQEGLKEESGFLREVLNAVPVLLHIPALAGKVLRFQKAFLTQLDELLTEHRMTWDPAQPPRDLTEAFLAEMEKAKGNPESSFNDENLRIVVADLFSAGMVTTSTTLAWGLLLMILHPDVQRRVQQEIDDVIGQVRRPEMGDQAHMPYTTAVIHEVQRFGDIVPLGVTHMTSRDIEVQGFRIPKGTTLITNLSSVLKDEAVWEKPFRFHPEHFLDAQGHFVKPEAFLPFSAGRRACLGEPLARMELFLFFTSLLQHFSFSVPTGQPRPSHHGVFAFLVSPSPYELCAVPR
Chain of Platelet-derived growth factor receptor alpha (P16234 whole entry): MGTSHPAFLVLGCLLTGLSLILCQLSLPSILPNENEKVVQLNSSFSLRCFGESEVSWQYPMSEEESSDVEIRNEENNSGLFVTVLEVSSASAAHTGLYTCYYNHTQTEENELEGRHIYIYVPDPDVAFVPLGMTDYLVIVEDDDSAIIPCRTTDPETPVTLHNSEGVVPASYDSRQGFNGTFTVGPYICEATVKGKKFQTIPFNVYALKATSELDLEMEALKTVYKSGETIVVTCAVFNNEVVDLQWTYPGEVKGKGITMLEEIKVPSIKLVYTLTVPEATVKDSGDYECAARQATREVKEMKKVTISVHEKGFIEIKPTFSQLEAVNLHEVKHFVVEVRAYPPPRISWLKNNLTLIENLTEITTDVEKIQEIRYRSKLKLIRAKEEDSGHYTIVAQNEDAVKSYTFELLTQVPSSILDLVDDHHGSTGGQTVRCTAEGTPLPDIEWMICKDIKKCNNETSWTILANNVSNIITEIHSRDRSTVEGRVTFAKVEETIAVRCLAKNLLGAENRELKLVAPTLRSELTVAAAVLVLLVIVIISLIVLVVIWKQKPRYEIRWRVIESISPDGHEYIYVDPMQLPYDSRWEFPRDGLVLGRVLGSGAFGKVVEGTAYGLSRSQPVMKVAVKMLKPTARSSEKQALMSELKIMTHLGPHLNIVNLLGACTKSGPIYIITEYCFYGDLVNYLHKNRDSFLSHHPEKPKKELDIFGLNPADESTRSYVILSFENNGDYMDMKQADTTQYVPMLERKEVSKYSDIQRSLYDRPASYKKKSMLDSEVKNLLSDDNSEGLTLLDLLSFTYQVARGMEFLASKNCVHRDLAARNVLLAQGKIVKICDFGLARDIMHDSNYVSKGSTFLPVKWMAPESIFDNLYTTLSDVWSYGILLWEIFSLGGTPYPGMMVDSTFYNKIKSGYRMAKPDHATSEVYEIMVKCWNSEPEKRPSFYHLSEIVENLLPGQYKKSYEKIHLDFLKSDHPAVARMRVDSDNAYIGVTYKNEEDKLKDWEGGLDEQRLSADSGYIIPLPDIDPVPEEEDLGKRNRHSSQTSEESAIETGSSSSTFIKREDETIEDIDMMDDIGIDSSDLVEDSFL
Chain of RAC-beta serine/threonine-protein kinase (P31751 whole entry): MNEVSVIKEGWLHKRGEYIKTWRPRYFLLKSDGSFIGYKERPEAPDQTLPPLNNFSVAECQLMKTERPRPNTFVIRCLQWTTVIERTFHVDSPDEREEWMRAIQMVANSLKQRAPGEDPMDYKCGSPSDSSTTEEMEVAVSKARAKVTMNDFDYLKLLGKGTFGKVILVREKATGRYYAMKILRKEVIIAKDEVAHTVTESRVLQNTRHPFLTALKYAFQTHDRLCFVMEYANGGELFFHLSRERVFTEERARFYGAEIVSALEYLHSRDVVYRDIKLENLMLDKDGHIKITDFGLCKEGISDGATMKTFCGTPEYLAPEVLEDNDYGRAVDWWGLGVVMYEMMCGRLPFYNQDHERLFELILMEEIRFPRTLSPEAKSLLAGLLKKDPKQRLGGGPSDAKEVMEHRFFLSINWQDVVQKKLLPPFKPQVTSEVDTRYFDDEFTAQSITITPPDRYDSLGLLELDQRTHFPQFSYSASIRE

microsomal CLint at 1 µM [2] | microsomal CLint at 1 µM [3] | microsomal CLint at 1 µM [4] | microsomal CLint at 1 µM [5] | microsomal CLint at 1 µM [6] | IC50 [7] | IC50 [8] | IC50 [9] | IC50 [10] | IC50 [11] | Cmax [23] | Vz [25] | bioavailability [26] | SMILES | inhibition at 1 µM [19] | inhibition at 10 µM [20] | T/C [21] | other results
37 µL/min/mg | 11 µL/min/mg | 31 µL/min/mg | 34 µL/min/mg | 102 µL/min/mg | > 10 µM | > 10 µM | > 10 µM | > 10 µM | > 10 µM |  |  |  | COc1cc2ncnc(Nc3ccc(F)c(Cl)c3)c2cc1NC(=O)/C(F)=C/CN1CCCCC1 | 0.71% | 11.8% | 67.4% | IC50 [1]: 0.46 µM; AUC(0-inf) [12]: 5.1 µM·h; Cmax [13]: 830 nM; CL/F [14]: 40 mL/min/kg; Vz [15]: 7.14 L/kg; bioavailability [16]: 105%; Kp at 6 h [17]: 20; Kp at 6 h [18]: 2.31
8 µL/min/mg | 12 µL/min/mg | 6 µL/min/mg | 9 µL/min/mg | 24 µL/min/mg |  |  |  |  |  | 130 nM | 36.2 L/kg | 37.4% | CN(C)C/C=C/C(=O)Nc1cc2c(Nc3ccc(F)c(Cl)c3)ncnc2cc1O[C@H]1CCOC1 [AFATINIB] |  |  | 30.3% | AUC [22]: 29.4 µM·min; CL(app) [24]: 270 mL/min/kg; inhibition of growth at 5 µM [27]: 78%
14 µL/min/mg | 18 µL/min/mg | 45 µL/min/mg | 194 µL/min/mg | 128 µL/min/mg | > 10 µM | > 10 µM | > 10 µM | > 10 µM | > 10 µM | 790 nM | 14 L/kg | 98.5% | COc1cc2ncnc(Nc3ccc(F)c(Cl)c3)c2cc1NC(=O)/C(F)=C/CN(C)C | 2.55% | 18.4% |  | IC50 [28]: 0.0002 µM; IC50 [29]: 0.00667 µM; IC50 [30]: 3.6 µM; IC50 [31]: 2.1 µM; IC50 [32]: > 10 µM; IC50 [33]: > 10 µM; IC50 [34]: > 10 µM; IC50 [35]: > 10 µM; IC50 [36]: > 10 µM; IC50 [37]: > 10 µM; IC50 [38]: > 10 µM; IC50 [39]: 6.81 µM; IC50 [40]: 2.26 µM; IC50 [41]: 1.73 µM; AUC(0-inf) [42]: 7.67 µM·h; CL/F [43]: 50 mL/min/kg

From ChEMBL document CHEMBL3351667, “A chemical tuned strategy to develop novel irreversible EGFR-TK inhibitors with improved safety and pharmacokinetic profiles” (J Med Chem, 2014)
